ChEMBL document CHEMBL4513216, “Probing the Open Global Health Chemical Diversity Library for Multistage-Active Starting Points for Next-Generation Antimalarials” (ACS Infect Dis, 2020)

Assay: Toxicity liver stage against HepG2, at 10uM
Assay type: cell-based
Design: test concentration 10 uM, cell line HepG2-A16-CD81EGFP
Settings: human, HepG2-A16-CD81EGFP cells; read-out: INHIBITION
Method in brief: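 Uninfected HepG2-A16-CD81EGFP cells, 3 × 10^3 per well, 1536-well, plated on prespotted compound at 10 μM final, parasite-free screening media added to match infected plates; puromycin 10 μM positive, DMSO 0.5% negative; run in parallel with 48 h PbLuc assay at 37 °C, 5% CO2; viability by CellTiter-Glo luminescence, normalized to controls.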
With `O=C(Nc1ccc2c(c1)OCO2)N1CCN(CCn2cccn2)CC1` the cytotoxicity at 10 µM was 0.741%. Compound `CCOCC(=O)N1CCC(CSCc2ccco2)CC1` has a cytotoxicity at 10 µM of -7.36%. Compound `CC(=O)NCC(=O)N1CCC2(CC1)NC(=O)CC2c1cnn(C)c1` (stereo not given) has a cytotoxicity at 10 µM of -0.113%. In the case of `OCCN1CCCC(c2cccc(-c3ccccc3F)n2)C1` (stereo not given), the cytotoxicity at 10 µM is reported as 5.68%. With `CC(=O)Nc1cccc([C@H]2C[C@@H](NC(C)=O)CCO2)c1` the cytotoxicity at 10 µM was -0.825%. `Cc1cnc(CCNC(=O)NCCc2ccc(O)cc2)s1` showed a cytotoxicity at 10 µM of -0.276%. With `Cc1cnn(C2CCCN(C(=O)c3cc(-c4cccs4)n[nH]3)C2)c1` (stereo not given) the cytotoxicity at 10 µM was -7.83%. For `COc1cc(C)sc1C(=O)NCCNc1ccccc1`, the cytotoxicity at 10 µM was -7.64%. With `CN(Cc1ccc2c(c1)OCCO2)Cn1nc(C(C)(C)C)ccc1=O` the cytotoxicity at 10 µM was -12.4%. `COC(=O)CCCN(C)C(=O)c1cc(F)cc2[nH]cnc12` gave a cytotoxicity at 10 µM of -2.23%. `CCc1nn(C)c2[nH]nc(NC(=O)c3cccnc3OC)c12` gave a cytotoxicity at 10 µM of -8.98%. `CCN(CC)S(=O)(=O)N1CCCC1C(=O)N1CCSCC1` (stereo not given) showed a cytotoxicity at 10 µM of -4.71%. Work on `CSc1ccc(OC(C)C(=O)Nc2cc(C)n[nH]2)cc1` (stereo not given) yielded a cytotoxicity at 10 µM of 8.64%. Compound `Cc1occc1C(=O)N1C[C@@H]2CCCO[C@@H]2[C@H](NS(C)(=O)=O)C1` has a cytotoxicity at 10 µM of -95.3%. `O=C(C1CC=CC1)N1CC[C@@H](O)[C@H]1Cc1cccnc1` showed a cytotoxicity at 10 µM of -99.4%. `Cn1cc(CN2CCCC(CCc3ccccc3C(F)(F)F)C2)cn1` (stereo not given) showed a cytotoxicity at 10 µM of -4.24%. `COc1cccc(C(=O)C2CCCN(c3nccc(N)n3)C2)c1` (stereo not given) showed a cytotoxicity at 10 µM of -1.82%. `COc1cc(N(C)Cc2noc(CC(C)C)n2)ncn1` showed a cytotoxicity at 10 µM of -0.71%. Compound `COCCCN1CCCC(c2nccn2CC2CCC2)C1` (stereo not given) has a cytotoxicity at 10 µM of -3.94%. With `Cc1nccn1-c1ccc(N2CCC(N[C@H](C)C(C)C)CC2)cc1` the cytotoxicity at 10 µM was -6.39%. Compound `CC(=O)NCC(=O)N1CCc2[nH]c(-c3ccccc3)nc2C1` has a cytotoxicity at 10 µM of -0.591%. Work on `Cc1c(C(C)NCc2cnn(C)c2)cnn1-c1ccccc1` (stereo not given) yielded a cytotoxicity at 10 µM of -5.78%. For `COCCN1CCN(Cc2cccnc2)[C@H]2CS(=O)(=O)C[C@H]21`, the cytotoxicity at 10 µM was 6.03%. Compound `Cc1ccccc1N1CCN(C(=O)c2cnc(C3CC3)nc2)C(C)C1` (stereo not given) has a cytotoxicity at 10 µM of 2.09%. With `Cn1cc(CN2CCCC(CCc3ccc(F)cc3F)C2)cn1` (stereo not given) the cytotoxicity at 10 µM was -10.4%. `CS(=O)(=O)NCCC1CCCN(Cc2ccccc2F)C1` (stereo not given) showed a cytotoxicity at 10 µM of -1.25%. In the case of `COc1ccc(C(C(=O)O)N2CCN(C3CCCC3)CC2)cc1C` (stereo not given), the cytotoxicity at 10 µM is reported as -8.77%. `COc1ccc(NC(=O)CCC2CCCN(S(=O)(=O)C3CC3)C2)cc1Cl` (stereo not given) showed a cytotoxicity at 10 µM of 11.3%. Work on `Nc1ncccc1CN1C[C@@H](C(=O)O)[C@H](c2cccc(F)c2)C1` yielded a cytotoxicity at 10 µM of -11.1%. With `CN1CC2(CCN(CCCOCc3ccccc3)CC2)OC1=O` the cytotoxicity at 10 µM was 3.12%. Work on `Cc1noc(CNc2ccc(C(=O)N3CCCC(C)C3)cc2C)n1` (stereo not given) yielded a cytotoxicity at 10 µM of -4.07%. `COc1c(CNC2CCCN(c3ncccn3)C2)c(C(C)C)nn1C` (stereo not given) gave a cytotoxicity at 10 µM of -9.94%. With `CN(CC(=O)Nc1cccnc1)C1CCCN(c2cccnn2)C1` (stereo not given) the cytotoxicity at 10 µM was -2.42%. In the case of `CCCN1CCC(CNC(=O)C2(c3ccccc3)CCC2)C1` (stereo not given), the cytotoxicity at 10 µM is reported as -6.29%. In the case of `CC1CCN(S(=O)(=O)NCc2ccccc2Cn2cccn2)CC1`, the cytotoxicity at 10 µM is reported as 7.4%. Compound `Cc1nc(CN2CCN(C(=O)CCc3ccco3)CC2)cs1` has a cytotoxicity at 10 µM of -4.39%. `Cc1cnc(C(=O)N2CCCC(n3ccnc3C)C2)cn1` (stereo not given) showed a cytotoxicity at 10 µM of -10.8%. Work on `O=C(NCCCN1CCc2ccccc2C1)c1cccnc1O` yielded a cytotoxicity at 10 µM of -3.49%. Compound `O=C(Cc1csc(-c2ccco2)n1)N1CCN(c2cnccn2)CC1` has a cytotoxicity at 10 µM of 0.0241%. Compound `CC(=O)N(Cc1noc(C)n1)C1CCN(Cc2ccccc2C#N)C1` (stereo not given) has a cytotoxicity at 10 µM of -1.76%. `CC(Cn1cccn1)NC(=O)CCc1ccc(S(N)(=O)=O)cc1` (stereo not given) gave a cytotoxicity at 10 µM of -2.02%. `CC(C)c1nc2n(n1)CC(NCc1nc(-c3cccnc3)no1)CC2` (stereo not given) showed a cytotoxicity at 10 µM of 4.04%. `CCN1C[C@H]2C3(CCN(C(=O)NC(C)C)CC3)CC[C@@]2(C(=O)NC)C1` gave a cytotoxicity at 10 µM of -106%. With `COc1cccc(CN2C[C@@H]3COC[C@]3(CNC(=O)C3CC3)C2)c1` the cytotoxicity at 10 µM was -99%. `CCC(=O)N1CCN(CCn2cccn2)c2ncccc2C1` showed a cytotoxicity at 10 µM of -106%.
